Source: ChEMBL document CHEMBL4145444, “Investigating the structure-activity relationships of N'-[(5-nitrofuran-2-yl) methylene] substituted hydrazides against Trypanosoma cruzi to design novel active compounds” (Eur J Med Chem, 2018)
Calls of active or inactive are those of the source. The calls are words filed in the database; no cut-off is given here.

How the values were obtained:
Trypanosoma cruzi [1] = assay: Antitrypanosomal activity against Trypanosoma cruzi Colombiana Tc1 epimastigotes measured after 72 hrs; type: functional, organism-based; conditions: for IC50: Trypanosoma cruzi, Colombiana, 72 h
Method in brief: (§1)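 Exponentially growing epimastigotes (1.0*10^7 parasites/mL) cultured in LIT-FCS medium with compound from 0.4 to 300.0 µM, added from DMSO stock (DMSO ≤1.0%), 72 h at 28 °C. Viable parasites read by absorbance at 562 nm. PGI computed against untreated culture after subtracting compound/medium blanks. IC50 from sigmoid dose-response fit using at least six concentrations. Triplicates, at least two independent experiments.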

Trypanosoma cruzi [2] = assay: Antitrypanosomal activity against Trypanosoma cruzi Silvio X10 cl1 Tc1 epimastigotes measured after 72 hrs; type: functional, organism-based; conditions: for IC50: Trypanosoma cruzi, Silvio X10 cl1, 72 h
Method in brief: as §1, with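 “°C.” for “°C. Viable parasites read by absorbance at 562 nm.”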

Trypanosoma cruzi [3] = assay: Antitrypanosomal activity Trypanosoma cruzi Y Tc2 epimastigotes measured after 72 hrs; type: functional, organism-based; conditions: for IC50: Trypanosoma cruzi, Y, 72 h; method in brief: as §1
Trypanosoma cruzi [4] = assay: Antitrypanosomal activity Trypanosoma cruzi Bug 2149 cl10 Tc5 epimastigotes measured after 72 hrs; type: functional, organism-based; conditions: for IC50: Trypanosoma cruzi, Bug 2149 cl10, CL1-0, 72 h
Method in brief: as §1, with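 “°C.” for “°C. Viable parasites read by absorbance at 562 nm.”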

Trypanosoma cruzi [5] = assay: Antitrypanosomal activity against Trypanosoma cruzi Colombiana Tc1 trypamastigotes infected in monkey LLC-MK2 cells assessed as inhibition of parasite viability by measuring motility at 1 uM after 20 hrs by light microscopic method relative to control; type: functional; conditions: LLC-MK2, 20 h
Method in brief: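 Colombiana trypomastigotes, centrifuged at 7,000 rpm at 4 °C, resuspended at 10^6/mL in DME with 2% FCS. Exposed to 1 μM compound, 0.5% DMSO final, 20 h at 37 °C, 5% CO2. Viability judged by motility under light microscope. Live parasites counted in a Neubauer chamber. % inhibition relative to drug-free control. Two independent experiments.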

Trypanosoma cruzi [6] = assay: Antitrypanosomal activity against Trypanosoma cruzi Y Tc2 amastigotes infected in human U2OS cells after 72 hrs by Draq5 staining based HCS analysis; type: functional, organism-based
Method in brief: (§2)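 U2OS cells (700/well, high-glucose DME, 10% FBS) seeded and incubated 24 h. Then infected with 2,800 Y-strain trypomastigotes harvested from LLC-MK2 cells. On day 3, 14-point 2-fold dilutions added, top 200 μM, 1% DMSO, 72 h. Fixed in 4% PFA, Draq5 stained, imaged at 20x. Infection ratio normalized to DMSO-mock infected and uninfected controls. IC50 by sigmoidal variable-slope fit. Doublets, duplicate experiments.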

[7] = Cytotoxicity against human U2OS cells assessed as reduction in cell viability; type: cell-based
[8] = Selectivity index, ratio of CC50 for cytotoxicity against human U2OS cells to IC50 for Trypanosoma cruzi Y Tc2 amastigotes infected in human U2OS cells; type: toxicity, cell-based; conditions: read-out: Ratio CC50/IC50
Method in brief: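 Ratio of U2OS CC50 to Y-strain amastigote IC50, both from the same 72 h Draq5-stained HCS assay in infected U2OS cells (2-fold series up to 200 μM, 1% DMSO).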

Trypanosoma cruzi [9] = assay: Antitrypanosomal activity against Trypanosoma cruzi Y Tc2 amastigotes infected in human U2OS cells up to 200 uM after 72 hrs by Draq5 staining based HCS analysis relative to control; type: functional; method in brief: as §2
Trypanosoma cruzi [10] = assay: Antitrypanosomal activity against Trypanosoma cruzi Y Tc2 amastigotes infected in human U2OS cells at 1.56 uM after 72 hrs by Draq5 staining based HCS analysis; type: functional, organism-based
Trypanosoma cruzi [11] = assay: Antitrypanosomal activity against Trypanosoma cruzi Y Tc2 amastigotes infected in human U2OS cells at 0.39 uM after 72 hrs by Draq5 staining based HCS analysis; type: functional, organism-based
U2OS = assay: Cytotoxicity against human U2OS cells assessed as effect on cell morphology at 1.56 uM after 72 hrs by HCS analysis; type: cell-based
Trypanosoma cruzi [12] = assay: Potency index, ratio of benznidazole IC50 to compound IC50 for antitrypanosomal activity against Trypanosoma cruzi Y Tc2 amastigotes infected in human U2OS cells; type: functional
Trypanosoma cruzi [13] = assay: Potency index, ratio of benznidazole IC50 to compound IC50 for antitrypanosomal activity against Trypanosoma cruzi Colombiana Tc1 epimastigotes; type: functional

log1/IC50 (Trypanosoma cruzi [3])	IC50 (Trypanosoma cruzi [3])	IC50 (Trypanosoma cruzi [6])	SMILES	log1/IC50 (Trypanosoma cruzi [1])	IC50 (Trypanosoma cruzi [1])	log1/IC50 (Trypanosoma cruzi [2])	IC50 (Trypanosoma cruzi [2])	log1/IC50 (Trypanosoma cruzi [4])	IC50 (Trypanosoma cruzi [4])	inhibition at 1 µM (Trypanosoma cruzi [5])	CC50 [7]	selectivity ratio [8]	Emax (Trypanosoma cruzi [9])	Activity (Trypanosoma cruzi [10])	Activity (Trypanosoma cruzi [11])	Activity (U2OS)	Ratio IC50 (Trypanosoma cruzi [12])	Ratio IC50 (Trypanosoma cruzi [13])
5.86	1.37 µM	0.82 µM	CCCCCCCc1ccc(C(=O)N/N=C/c2ccc([N+](=O)[O-])o2)cc1	5.98	1.05 µM	5.7	1.98 µM	6.17	0.67 µM	98.5%	> 200 µM	> 244	103%	Active	inactive	Non-Toxic	70	
5.59	2.55 µM	0.96 µM	CCCCCc1ccc(C(=O)N/N=C/c2ccc([N+](=O)[O-])o2)cc1	5.75	1.76 µM	5.42	3.77 µM	5.7	1.99 µM	98.5%	> 200 µM	> 208	104%				70	
5.83	1.47 µM	0.88 µM	CCCCCCCOc1ccc(C(=O)N/N=C/c2ccc([N+](=O)[O-])o2)cc1	5.96	1.09 µM	5.7	1.99 µM	6.07	0.85 µM	98.5%	> 200 µM	> 227	98.3%				70	
5.03	9.28 µM		CCOC(=O)N/N=C/c1ccc([N+](=O)[O-])o1	5.15	7.07 µM	4.95	11.3 µM	5.16	6.92 µM									25 - 30
5.6	2.5 µM	1.66 µM	CCCCCC1CCC(C(=O)N/N=C/c2ccc([N+](=O)[O-])o2)CC1 (configuration not stated)	5.83	1.47 µM	5.64	2.3 µM	5.9	1.27 µM	98.5%	> 200 µM	> 120	103%					
